Results as given in ChEMBL document CHEMBL3108721, “4,4'-Unsymmetrically substituted 3,3'-biphenyl alpha helical proteomimetics as potential coactivator binding inhibitors” (Bioorg Med Chem, 2014).

Key:
[1] = Cytotoxicity against ER-negative human SKBR3 cells expressing ER-alpha coexpressing ERE assessed as cell death at >50 uM; type: cell-based; details: sk-br-3
Outline: (§1)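 ER-negative SKBR3 cells cotransfected with 3xERE-TATA-luciferase, RST7-ERα and pCMV-β-gal for normalization. […] Scored as >50% decrease or increase at <20, 20–50 or >50 μM, or <20% change. 4-hydroxytamoxifen as antagonist control. Cell death above 50 μM flagged.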

[2] = biological target: T1, Estrogen receptor (Homo sapiens) (UniProt P03372); test: Inhibition of ER-alpha (unknown origin) transcriptional activity expressed in ER-negative human SKBR3 cells coexpressing ERE assessed as change in reporter gene activity after 40 hrs in presence of estradiol relative to control; type: cell-based; design: concentration or dose not given beside the values; details: SK-BR-3; outline: as §1
T1 sequence (whole entry): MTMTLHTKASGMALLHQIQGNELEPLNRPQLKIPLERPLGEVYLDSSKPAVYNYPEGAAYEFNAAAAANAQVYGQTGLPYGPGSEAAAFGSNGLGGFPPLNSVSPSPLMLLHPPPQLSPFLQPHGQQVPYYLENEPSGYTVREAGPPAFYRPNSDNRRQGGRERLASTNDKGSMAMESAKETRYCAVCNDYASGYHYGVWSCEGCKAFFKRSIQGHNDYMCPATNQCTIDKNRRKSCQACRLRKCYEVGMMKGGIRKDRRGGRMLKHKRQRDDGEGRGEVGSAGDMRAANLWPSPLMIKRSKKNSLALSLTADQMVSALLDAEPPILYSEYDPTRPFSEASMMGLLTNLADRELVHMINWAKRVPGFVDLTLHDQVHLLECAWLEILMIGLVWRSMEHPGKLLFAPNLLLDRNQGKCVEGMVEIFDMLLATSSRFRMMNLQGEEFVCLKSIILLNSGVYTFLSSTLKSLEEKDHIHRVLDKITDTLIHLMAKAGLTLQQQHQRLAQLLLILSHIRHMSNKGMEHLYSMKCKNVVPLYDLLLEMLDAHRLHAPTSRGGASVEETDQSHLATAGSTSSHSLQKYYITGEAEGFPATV

[3] = Cytotoxicity against ER-negative human SKBR3 cells expressing ER-alpha coexpressing ERE assessed as cell death at >50 uM in presence of estradiol; type: cell-based; details: sk-br-3; outline: as §1
[4] = biological target: T1, Estrogen receptor (Homo sapiens); test: Competitive inhibition of ER-alpha (unknown origin)-GRIP1 interaction expressed in human HepG2 cells assessed as change in reporter gene activity after 40 hrs relative to control; type: cell-based; design: concentration or dose not given beside the values
Outline: (§2)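 HepG2 cells transfected with VP16-ERα, Gal4-DBD-fused GRIP1 LxxLL2 peptide and 5xGal4Luc3 reporter. […] Scored as >50% decrease or increase at <20, 20–50 or >50 μM, or <20% change. 4-hydroxytamoxifen as antagonist control. Cell death and precipitation flagged.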

[5] = biological target: T1, Estrogen receptor (Homo sapiens); test: Competitive inhibition of ER-alpha (unknown origin)-GRIP1 interaction expressed in human HepG2 cells assessed as decrease in reporter gene activity at >50 uM after 40 hrs in presence of estradiol relative to control; type: cell-based; design: scale not given: the % may be the effect or the level left; outline: as §2
[6] = biological target: T1, Estrogen receptor (Homo sapiens); test: Inhibition of ER-alpha (unknown origin) transcriptional activity expressed in ER-negative human SKBR3 cells coexpressing ERE assessed as increase in reporter gene activity at <20 uM after 40 hrs relative to control; type: cell-based; design: scale not given: the % may be the effect or the level left; details: SK-BR-3; outline: as §1
[7] = biological target: T1, Estrogen receptor (Homo sapiens); test: Inhibition of ER-alpha (unknown origin) transcriptional activity expressed in ER-negative human SKBR3 cells coexpressing ERE assessed as increase in reporter gene activity at >50 uM after 40 hrs relative to control; type: cell-based; design: scale not given: the % may be the effect or the level left; details: SK-BR-3; outline: as §1
[8] = biological target: T1, Estrogen receptor (Homo sapiens); test: Competitive inhibition of ER-alpha (unknown origin)-GRIP1 interaction expressed in human HepG2 cells assessed as change in reporter gene activity after 40 hrs in presence of estradiol relative to control; type: cell-based; design: concentration or dose not given beside the values; outline: as §2
[9] = biological target: T1, Estrogen receptor (Homo sapiens); test: Inhibition of ER-alpha (unknown origin) transcriptional activity expressed in ER-negative human SKBR3 cells coexpressing ERE assessed as decrease in reporter gene activity at <20 uM after 40 hrs relative to control; type: cell-based; design: scale not given: the % may be the effect or the level left; details: SK-BR-3; outline: as §1
[10] = biological target: T1, Estrogen receptor (Homo sapiens); test: Inhibition of ER-alpha (unknown origin) transcriptional activity expressed in ER-negative human SKBR3 cells coexpressing ERE assessed as decrease in reporter gene activity at <20 uM after 40 hrs in presence of estradiol relative to control; type: cell-based; design: scale not given: the % may be the effect or the level left; details: SK-BR-3; outline: as §1
[11] = biological target: T1, Estrogen receptor (Homo sapiens); test: Competitive inhibition of ER-alpha (unknown origin)-GRIP1 interaction expressed in human HepG2 cells assessed as decrease in reporter gene activity at <20 uM after 40 hrs relative to control; type: cell-based; design: scale not given: the % may be the effect or the level left; outline: as §2
[12] = biological target: T1, Estrogen receptor (Homo sapiens); test: Competitive inhibition of ER-alpha (unknown origin)-GRIP1 interaction expressed in human HepG2 cells assessed as decrease in reporter gene activity at <20 uM after 40 hrs in presence of estradiol relative to control; type: cell-based; design: scale not given: the % may be the effect or the level left; outline: as §2
[13] = biological target: T2, Estrogen receptor (Homo sapiens, UniProt P03372); test: Mixed-type inhibition of ER-alpha (unknown origin) expressed in ER-negative human SKBR3 cells coexpressing ERE using estradiol as substrate; type: cell-based, SK-BR-3
T2 sequence (P03372 whole entry): T1 sequence (whole entry)

[14] = biological target: T1, Estrogen receptor (Homo sapiens); test: Competitive inhibition of ER-alpha (unknown origin)-GRIP1 interaction expressed in human HepG2 cells assessed as increase in reporter gene activity at >50 uM after 40 hrs relative to control; type: cell-based; design: scale not given: the % may be the effect or the level left; outline: as §2
[15] = test system: HepG2; test: Cytotoxicity against human HepG2 cells expressing ER-alpha coexpressing GRIP1 assessed as cell death at >50 uM; type: cell-based; outline: as §2
[16] = test system: HepG2; test: Cytotoxicity against human HepG2 cells expressing ER-alpha coexpressing GRIP1 assessed as cell death at >50 uM in presence of estradiol; type: cell-based; outline: as §2
[17] = biological target: T1, Estrogen receptor (Homo sapiens); test: Inhibition of ER-alpha (unknown origin) transcriptional activity expressed in ER-negative human SKBR3 cells coexpressing ERE assessed as change in reporter gene activity after 40 hrs relative to control; type: cell-based; design: concentration or dose not given beside the values; details: SK-BR-3; outline: as §1
[18] = biological target: T1, Estrogen receptor (Homo sapiens); test: Competitive inhibition of ER-alpha (unknown origin)-GRIP1 interaction expressed in human HepG2 cells assessed as decrease in reporter gene activity at >50 uM after 40 hrs relative to control; type: cell-based; design: scale not given: the % may be the effect or the level left; outline: as §2
[19] = biological target: T1, Estrogen receptor (Homo sapiens); test: Inhibition of ER-alpha (unknown origin) transcriptional activity expressed in ER-negative human SKBR3 cells coexpressing ERE assessed as increase in reporter gene activity at 20 to 50 uM after 40 hrs relative to control; type: cell-based; design: scale not given: the % may be the effect or the level left; details: SK-BR-3; outline: as §1
[20] = biological target: T1, Estrogen receptor (Homo sapiens); test: Competitive inhibition of ER-alpha (unknown origin)-GRIP1 interaction expressed in human HepG2 cells assessed as decrease in reporter gene activity at less than 20 uM after 40 hrs relative to control; design: scale not given: the % may be the effect or the level left
[21] = biological target: T2, Estrogen receptor; test: Competitive inhibition of ER-alpha (unknown origin) ligand binding pocket expressed in ER-negative human SKBR3 cells coexpressing ERE using estradiol as substrate; type: cell-based, SK-BR-3
Outline: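 SKBR3 (ER-negative breast cancer) cells were transfected with RST7–ERα, a 3xERE-TATA-luciferase reporter and a pCMV-β-gal normalization control. […] Cells were incubated 40 h, then luciferase reporter activity was read.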

Compound	Activity [2]	Activity [4]	Activity [7]	Activity [8]	Activity [15]	Activity [16]	other results
CCOC(=O)COc1ccc(-c2ccc(O)c(Cc3ccc4ccccc4c3)c2)cc1Cc1ccc2ccccc2c1	< 20%	< 20%	> 50%	< 20%	–	–	–
CCOC(=O)COc1ccc(-c2ccc(OCCN(C)C)cc2)cc1CC1CCCCC1	–	–	–	–	–	–	Activity [9]: > 50%; Activity [10]: > 50%; Activity [11]: > 50%; Activity [12]: > 50%; IC50 [13]: 12.7 µM
CCOC(=O)COc1ccc(-c2ccc(O)cc2)cc1Cc1ccc(-c2ccccc2)cc1	< 20%	–	> 50%	< 20%	Toxic	Toxic	Activity [14]: > 50%
CCOC(=O)COc1ccc(-c2ccc(OCCN(C)C)cc2)cc1Cc1ccc(-c2ccccc2)cc1	< 20%	–	–	< 20%	Toxic	Toxic	Activity [17]: < 20%; Activity [18]: > 50%
CCOC(=O)COc1ccc(-c2ccc(OCCN(C)C)cc2)cc1Cc1ccc2ccccc2c1	–	–	–	–	Toxic	Toxic	Activity [9]: > 50%; Activity [10]: > 50%; Activity [11]: > 50%; Activity [12]: > 50%; IC50 [21]: 3.2 µM
CCOC(=O)COc1ccc(-c2ccc(O)c(Cc3ccc(-c4ccccc4)cc3)c2)cc1Cc1ccc(-c2ccccc2)cc1	< 20%	< 20%	–	< 20%	–	–	Activity [6]: > 50%
CCCCCCCc1cc(-c2ccc(OCC(=O)OCC)c(CCCCCCC)c2)ccc1OCCN(C)C	< 20%	–	> 50%	< 20%	–	–	Activity [14]: > 50%

More lines, main results first:

Activity [2]	Activity [4]	Activity [7]	Activity [8]	Compound	Activity [15]	Activity [16]	other results
< 20%	< 20%	–	–	CCOC(=O)COc1ccc(-c2ccc(O)c(CC3CCCCC3)c2)cc1	–	–	Activity [1]: Toxic; Activity [3]: Toxic; Activity [5]: > 50%; Activity [6]: > 50%
< 20%	< 20%	–	< 20%	CCOC(=O)COc1ccc(-c2ccc(O)cc2)cc1CC1CCCCC1	–	–	Activity [6]: > 50%
< 20%	–	–	< 20%	CCOC(=O)COc1ccc(-c2ccc(OCCN(C)C)c(CC3CCCCC3)c2)cc1	–	–	Activity [19]: > 50%; Activity [20]: > 50%
< 20%	< 20%	> 50%	–	CCOC(=O)COc1ccc(-c2ccc(OCCN(C)C)c(CC3CCCCC3)c2)cc1CC1CCCCC1	–	–	Activity [1]: Toxic; Activity [3]: Toxic; Activity [5]: > 50%
< 20%	–	> 50%	< 20%	CCCCCCCc1cc(-c2ccc(OCC(=O)OCC)cc2)ccc1O	Toxic	Toxic	Activity [14]: > 50%
